Data taken from ChEMBL document CHEMBL1151472, “In vitro interactions between tacrolimus and azoles against Candida albicans determined by different methods” (2008).
Values after ≈ are worked out from the molar mass of the structure shown.

Tests used:
Type in all cases: functional
Candida albicans [1] = experiment: Antimicrobial activity against azole-resistant Candida albicans isolate CA15 after 48 hrs by broth microdilution method; settings: isolate CA15, 48 h
In short: (§1)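 CLSI M27-A2 broth microdilution was run in RPMI 1640 (pH 7.0, 2% dextrose, 0.165 M MOPS). Inoculum was 2.5 × 10^3 CFU/ml, incubated 35°C for 48 h without shaking. Plates were read visually (0–5 scale) and at OD 492 nm. MIC80 = lowest concentration giving an 80% absorbance decrease vs drug-free control. Triplicate.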

Candida albicans [2] = experiment: Antimicrobial activity against azole-resistant Candida albicans isolate CA10 assessed as growth at 0.5 ug/ml cotreated with 0.004 ug/ml calcineurin signaling inhibitor tacrolimus after 48 hrs by microdilution checkerboard technique relative to control; design: scale not given: the % may be the effect or the level left
In short: (§2)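 Checkerboard microdilution in MOPS-buffered RPMI 1640 (pH 7.0, 2% dextrose). Final ranges: azole 0.125–128 μg/ml (FLC) or 0.008–8 μg/ml (ITR, VRC), tacrolimus 0.002–0.125 μg/ml; solvent 1% in single-drug wells. Inoculum 2.5 × 10^3 CFU/ml, 35°C, 48 h. Growth % = background-subtracted OD492 of each well / drug-free well. Triplicate on different days.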

Candida albicans [3] = experiment: Antimicrobial activity against azole-resistant Candida albicans isolate CA10 assessed as growth at 2 ug/ml cotreated with 0.002 ug/ml calcineurin signaling inhibitor tacrolimus after 48 hrs by microdilution checkerboard technique relative to control; design: scale not given: the % may be the effect or the level left; in short: as §2
Candida albicans [4] = experiment: Antimicrobial activity against azole-resistant Candida albicans isolate CA10 assessed as growth at 32 ug/ml after 48 hrs by microdilution checkerboard technique relative to control; in short: as §2
Candida albicans [5] = experiment: Antimicrobial activity against azole-resistant Candida albicans isolate CA10 assessed as growth at 32 ug/ml cotreated with 0.063 ug/ml calcineurin signaling inhibitor Tacrolimus after 48 hrs by microdilution checkboard technique relative to control; design: scale not given: the % may be the effect or the level left
In short: (§3)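 CA10 in RPMI 1640 with 2% dextrose and 0.165 M MOPS, pH 7.0. Checkerboard used twofold dilutions, with azole alone in row H and the drug-free growth control in well H1. Final inoculum was 2.5 × 10^3 CFU/ml, incubated 35°C for 48 h, with OD read at 492 nm. Growth % = background-subtracted well OD / drug-free well OD. Run in triplicate on different days.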

Candida albicans [6] = experiment: Antimicrobial activity against azole-resistant Candida albicans isolate CA10 after 48 hrs by broth microdilution method; settings: isolate CA10, 48 h
In short: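 Broth microdilution per CLSI M27-A2 in RPMI 1640 (pH 7.0, 2% dextrose, 0.165 M MOPS), final inoculum 2.5 × 10^3 CFU/ml; 35°C without shaking for 48 h. Read visually (0–5 scale) and by OD 492 nm; MIC80 = lowest concentration giving 80% drop in absorbance versus drug-free control. Triplicate.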

Candida albicans [7] = experiment: Antimicrobial activity against azole-susceptible Candida albicans isolate CA129 co-treated with calcineurin signaling inhibitor tacrolimus after 48 hrs by microdilution checkerboard technique; settings: isolate CA129, 48 h
In short: (§4)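 Checkerboard microdilution in MOPS-buffered RPMI 1640 (pH 7.0, 2% dextrose) with 2.5 × 10^3 CFU/ml for 48 h at 35°C. Final FK506 was 0.002–0.125 μg/ml. Azole finals were FLC 0.125–128 μg/ml, and ITR and VRC 0.008–8 μg/ml. MIC80 is an 80% OD492 decrease vs drug-free control. Interaction was scored by FICI (synergy ≤0.5, antagonism >4) and by ΔE from triplicates.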

Candida albicans [8] = experiment: Antimicrobial activity against azole-resistant Candida albicans isolate CA10 assessed as growth at 8 ug/ml co-treated with 0.008 ug/ml calcineurin signaling inhibitor tacrolimus after 48 hrs by microdilution checkboard technique relative to control; design: scale not given: the % may be the effect or the level left; in short: as §3
Candida albicans [9] = experiment: Antimicrobial activity against azole-resistant Candida albicans isolate CA10 assessed as growth at 64 ug/ml after 48 hrs by microdilution checkerboard technique relative to control; in short: as §3
Candida albicans [10] = experiment: Antimicrobial activity against azole-resistant Candida albicans isolate CA135 after 48 hrs by broth microdilution method; settings: isolate CA135, 48 h; in short: as §1
Candida albicans [11] = experiment: Antimicrobial activity against azole-susceptible Candida albicans isolate CA5 co-treated with calcineurin signaling inhibitor tacrolimus after 48 hrs by microdilution checkerboard technique; settings: isolate CA5, 48 h; in short: as §4
Candida albicans [12] = experiment: Antimicrobial activity against azole-resistant Candida albicans isolate CA10 assessed as growth at 4 ug/ml cotreated with 0.004 ug/ml calcineurin signaling inhibitor tacrolimus after 48 hrs by microdilution checkerboard technique relative to control; design: scale not given: the % may be the effect or the level left; in short: as §3
Candida albicans [13] = experiment: Antimicrobial activity against azole-resistant Candida albicans isolate CA10 assessed as growth at 0.008 ug/ml after 48 hrs by microdilution checkerboard technique relative to control; in short: as §2
Candida albicans [14] = experiment: Antimicrobial activity against azole-resistant Candida albicans isolate CA10 assessed as growth at 16 ug/ml cotreated with 0.125 ug/ml calcineurin signaling inhibitor tacrolimus after 48 hrs by microdilution checkerboard technique relative to control; design: scale not given: the % may be the effect or the level left; in short: as §2
Candida albicans [15] = experiment: Antimicrobial activity against azole-resistant Candida albicans isolate CA10 assessed as growth at 4 ug/ml co-treated with 0.031 ug/ml calcineurin signaling inhibitor tacrolimus after 48 hrs by microdilution checkboard technique relative to control; design: scale not given: the % may be the effect or the level left
In short: (§5)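 Checkerboard microdilution in RPMI 1640 (pH 7.0, 2% dextrose, 0.165 M MOPS). Azole dilutions run along columns and FK506 along rows, at 4× final concentration. Final inoculum 2.5 × 10^3 CFU/ml from Sabouraud-subcultured cells. Incubated 35°C for 48 h; OD read at 492 nm. Background from microorganism-free plates subtracted. Growth % = well OD / drug-free well OD. Triplicate on different days, values averaged.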

Candida albicans [16] = experiment: Antimicrobial activity against azole-resistant Candida albicans isolate CA10 assessed as growth at 128 ug/ml cotreated with 0.004 ug/ml calcineurin signaling inhibitor Tacrolimus after 48 hrs by microdilution checkboard technique relative to control; design: scale not given: the % may be the effect or the level left; in short: as §2
Candida albicans [17] = experiment: Antimicrobial activity against azole-resistant Candida albicans isolate CA10 assessed as growth at 2 ug/ml after 48 hrs by microdilution checkerboard technique relative to control; in short: as §2
Candida albicans [18] = experiment: Antimicrobial activity against azole-resistant Candida albicans isolate CA10 assessed as growth at 64 ug/ml cotreated with 0.004 ug/ml calcineurin signaling inhibitor Tacrolimus after 48 hrs by microdilution checkboard technique relative to control; design: scale not given: the % may be the effect or the level left; in short: as §3
Candida albicans [19] = experiment: Antimicrobial activity against azole-resistant Candida albicans isolate CA10 assessed as growth at 0.004 ug/ml after 48 hrs by microdilution checkerboard technique relative to control; in short: as §2
Candida albicans [20] = experiment: Antimicrobial activity against azole-resistant Candida albicans isolate CA10 assessed as growth at 4 ug/ml cotreated with 0.125 ug/ml calcineurin signaling inhibitor Tacrolimus after 48 hrs by microdilution checkboard technique relative to control; design: scale not given: the % may be the effect or the level left; in short: as §3
Candida albicans [21] = experiment: Antimicrobial activity against azole-resistant Candida albicans isolate CA10 assessed as growth at 0.25 ug/ml co-treated with 0.031 ug/ml calcineurin signaling inhibitor tacrolimus after 48 hrs by microdilution checkboard technique relative to control; design: scale not given: the % may be the effect or the level left; in short: as §5
Candida albicans [22] = experiment: Antimicrobial activity against azole-resistant Candida albicans isolate CA10 assessed as growth at 1 ug/ml cotreated with 0.063 ug/ml calcineurin signaling inhibitor Tacrolimus after 48 hrs by microdilution checkboard technique relative to control; design: scale not given: the % may be the effect or the level left; in short: as §2

For `OC(Cn1cncn1)(Cn1cncn1)c1ccc(F)cc1F` [FLUCONAZOLE], the MIC (Candida albicans [1]) was 128 µg/mL (≈ 418 µM), the Activity (Candida albicans [2]) was 38% and the Activity (Candida albicans [3]) was 48%. For the same compound, the Activity (Candida albicans [4]) was 48%, the Activity (Candida albicans [5]) was 1% and the MIC (Candida albicans [6]) was 256 µg/mL (≈ 836 µM). For the same compound, the MIC (Candida albicans [7]) was 0.25 µg/mL, the Activity (Candida albicans [8]) was 28% and the Activity (Candida albicans [9]) was 48%. For the same compound, the MIC (Candida albicans [10]) was 64 µg/mL (≈ 209 µM), the MIC (Candida albicans [11]) was 0.25 µg/mL and the Activity (Candida albicans [12]) was 46%. The Activity (Candida albicans [13]) was 96%, the Activity (Candida albicans [14]) was 3% and the Activity (Candida albicans [15]) was 16%. For the same compound, the Activity (Candida albicans [16]) was 45%, the Activity (Candida albicans [17]) was 54% and the Activity (Candida albicans [18]) was 27%. The Activity (Candida albicans [19]) was 99%, the Activity (Candida albicans [20]) was 5% and the Activity (Candida albicans [21]) was 23%. The Activity (Candida albicans [22]) was 18%.
